Test results taken from ChEMBL document CHEMBL1165950, “Design and synthesis of new potent anticancer pyrazoles with high FLT3 kinase inhibitory selectivity” (Bioorg Med Chem, 2010).

How the values were obtained:
Format in all cases: functional
HCT-15 = assay: Cytotoxicity against human HCT15 cells assessed as cell growth at 100 nM after 48 hrs by sulforhodamine B assay; conditions: HCT-15, 48 h, read-out: Activity
SK-MEL-2 = assay: Cytotoxicity against human SK-MEL-2 cells assessed as cell growth at 100 nM after 48 hrs by sulforhodamine B assay; conditions: SK-MEL-2, 48 h, read-out: Activity
786-0 = assay: Cytotoxicity against human 786-0 cells assessed as cell growth at 100 nM after 48 hrs by sulforhodamine B assay; conditions: 786-0, 48 h, read-out: Activity
Summary of the method: (§1)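 NCI-60 five-dose screen. Cells were grown in RPMI 1640 with 5% FBS and 2 mM L-glutamine, plated at 5000–40,000 cells/well and preincubated for 24 h. Time-zero plates were TCA-fixed. DMSO-solubilized drug was added at five concentrations (10-fold or ½-log serial dilutions) for 48 h at 37 °C, 5% CO2. Cells were TCA-fixed, stained with 0.4% SRB and read at 515 nm. Percent growth used time-zero, control and test absorbances.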

SK-MEL-5 [1] = assay: Cytotoxicity against human SK-MEL-5 cells assessed as cell growth at 10 uM; conditions: read-out: Activity
Summary of the method: (§2)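 NCI-60 screen: cells grown in RPMI 1640 with 5% FBS and 2 mM L-glutamine, plated at 5000–40,000 cells/well according to doubling time, and preincubated 24 h at 37 °C, 5% CO2. The single 10 µM dose (DMSO stock) was added, then incubated 48 h. Cells were TCA-fixed and stained with 0.4% SRB, read at 515 nm, and growth % calculated against time-zero and control plates.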

A498 [2] = assay: Cytotoxicity against human A498 cells assessed as cell growth at 10 uM; conditions: read-out: Activity
Summary of the method: (§3)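 Single-dose NCI-60 screen at 10 µM. Cells were grown in RPMI 1640 with 5% FBS and 2 mM L-glutamine, then treated for 48 h at 37 °C. Protein was measured by SRB staining with absorbance at 515 nm. Percentage growth was recorded, and inhibition percentage was calculated as 100 minus growth percentage.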

HOP-92 = assay: Cytotoxicity against human HOP92 cells assessed as cell growth at 0.01 uM after 48 hrs by sulforhodamine B assay; conditions: HOP-92, 48 h, read-out: Activity
NCI-H522 = assay: Cytotoxicity against human NCI-H522 cells assessed as cell growth at 0.01 uM after 48 hrs by sulforhodamine B assay; conditions: NCI-H522, 48 h, read-out: Activity
CCRF-CEM [3] = assay: Growth inhibition of human CCRF-CEM cells after 48 hrs by sulforhodamine B assay
Summary of the method: (§4)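 NCI five-dose SRB assay in RPMI 1640 with 5% FBS and 2 mM L-glutamine. Cells were preincubated 24 h, then exposed 48 h at 37 °C to five concentrations (10-fold or half-log serial dilutions from DMSO stocks). TCA fixation, SRB staining, and absorbance at 515 nm followed. IC50 was taken where [(Ti−Tz)/(C−Tz)]×100 = 50, with Tz as time-zero cell density.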

UACC-62 = assay: Cytotoxicity against human UACC62 cells assessed as cell growth at 0.01 uM after 48 hrs by sulforhodamine B assay; conditions: UACC-62, 48 h, read-out: Activity
OVCAR-8 = assay: Cytotoxicity against human OVCAR8 cells assessed as cell growth at 0.01 uM after 48 hrs by sulforhodamine B assay; conditions: OVCAR-8, 48 h, read-out: Activity
NCI/ADR-RES [4] = assay: Cytotoxicity against human NCI/ADR-RES cells assessed as cell growth at 0.01 uM after 48 hrs by sulforhodamine B assay; conditions: read-out: Activity
TK-10 = assay: Cytotoxicity against human TK10 cells assessed as cell growth at 0.01 uM after 48 hrs by sulforhodamine B assay; conditions: TK-10, 48 h, read-out: Activity
SK-MEL-5 [5] = assay: Cytotoxicity against human SK-MEL-5 cells assessed as cell growth at 0.001 uM after 48 hrs by sulforhodamine B assay; conditions: SK-MEL-5, 48 h, read-out: Activity
CAKI-1 [6] = assay: Cytotoxicity against human Caki1 cells assessed as cell growth at 0.001 uM after 48 hrs by sulforhodamine B assay; conditions: CAKI-1, 48 h, read-out: Activity
[7] = Growth inhibition of human […] cells after 48 hrs by sulforhodamine B assay; conditions: for CC50: read-out: LC50 (the source's name)
Summary of the method: (§5)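 NCI 60-cell screen, five-dose mode. Cells grown in RPMI 1640 with 5% FBS and 2 mM L-glutamine and plated at 5000-40,000 cells/well according to doubling time. After 24 h preincubation, a Tz plate was TCA-fixed. Five concentrations (10-fold or 1/2 log dilutions) were applied for 48 h at 37 °C. SRB staining read at 515 nm. IC50 taken from [(Ti-Tz)/(C-Tz)]×100 = 50.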

NCI/ADR-RES [8] = assay: Growth inhibition of human NCI/ADR-RES cells after 48 hrs by sulforhodamine B assay; conditions: for CC50: read-out: LC50 (the source's name); summary of the method: as §5
CCRF-CEM [9] = assay: Cytotoxicity against human CCRF-CEM cells assessed as cell growth at 100 nM after 48 hrs by sulforhodamine B assay; conditions: read-out: Activity; summary of the method: as §1
CAKI-1 [10] = assay: Growth inhibition of human Caki1 cells after 48 hrs by sulforhodamine B assay; conditions: CAKI-1, 48 h; for CC50: read-out: LC50 (the source's name); summary of the method: as §4
SN12C = assay: Growth inhibition of human SN12C cells after 48 hrs by sulforhodamine B assay; summary of the method: as §5
K562 = assay: Cytotoxicity against human K562 cells assessed as cell growth at 10 uM; conditions: read-out: Activity; summary of the method: as §3
HOP-62 = assay: Cytotoxicity against human HOP62 cells assessed as cell growth at 10 uM; conditions: read-out: Activity; summary of the method: as §3
NCI-H23 = assay: Cytotoxicity against human NCI-H23 cells assessed as cell growth at 10 uM; conditions: read-out: Activity; summary of the method: as §2
HL-60(TB) = assay: Cytotoxicity against human HL-60(TB) cells assessed as cell growth at 10 uM after 48 hrs by sulforhodamine B assay; conditions: HL-60, 48 h, read-out: Activity
Summary of the method: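 NCI 60-cell panel. Cells are grown in RPMI 1640 with 5% FBS and 2 mM L-glutamine, seeded at 5000–40,000 cells/well according to doubling time, and preincubated 24 h. Time-zero plates are TCA-fixed. Compound from DMSO stock is given at five 10-fold or 1/2-log concentrations for 48 h at 37 °C, 5% CO2. Suspension cells are fixed with 80% TCA (final 16%) and SRB-stained, with absorbance at 515 nm. Percent growth is derived from Tz, control and test readings.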

A498 [11] = assay: Cytotoxicity against human A498 cells assessed as cell growth at 10 uM after 48 hrs by sulforhodamine B assay; conditions: A498, 48 h, read-out: Activity; summary of the method: as §1
ACHN = assay: Cytotoxicity against human ACHN cells assessed as cell growth at 10 uM after 48 hrs by sulforhodamine B assay; conditions: read-out: Activity; summary of the method: as §1
CAKI-1 [12] = assay: Cytotoxicity against human Caki1 cells assessed as cell growth at 10 uM after 48 hrs by sulforhodamine B assay; conditions: CAKI-1, 48 h, read-out: Activity

Row | Structure (SMILES) | growth at 0.1 µM (HCT-15) | growth at 0.1 µM (SK-MEL-2) | growth at 0.1 µM (786-0) | growth at 10 µM (SK-MEL-5 [1]) | growth at 10 µM (A498 [2]) | growth at 0.01 µM (HOP-92) | growth at 0.01 µM (NCI-H522) | GI50 (CCRF-CEM [3]) | LC50 (CCRF-CEM [3]) | TGI (CCRF-CEM [3]) | growth at 0.01 µM (UACC-62) | growth at 0.01 µM (OVCAR-8) | growth at 0.01 µM (NCI/ADR-RES [4]) | growth at 0.01 µM (TK-10) | growth at 0.001 µM (SK-MEL-5 [5]) | growth at 0.001 µM (CAKI-1 [6]) | GI50 [7] | TGI [7] | CC50 [7] | GI50 (NCI/ADR-RES [8]) | also measured
1 | COc1cc(C)cc(-c2c(-c3ccnc(-c4ccc(N(C)C)cc4)c3)cnn2CC#N)c1 | 14% | 14% | 6% | -18.4% | 21.3% | -9% | -7% | 0.237 µM | > 100 µM | > 100 µM | 38% | 28% | 80% | 75% | 95% | 124% | 0.266 µM | 1.96 µM | > 100 µM | 0.0479 µM | TGI (NCI/ADR-RES [8]): > 100 µM; CC50 (NCI/ADR-RES [8]): > 100 µM; growth at 0.1 µM (CCRF-CEM [9]): 11%; GI50 (CAKI-1 [10]): 0.0369 µM; TGI (CAKI-1 [10]): 0.0893 µM; CC50 (CAKI-1 [10]): > 100 µM; GI50 (SN12C): 0.398 µM; LC50 (SN12C): > 100 µM; TGI (SN12C): > 100 µM; growth at 10 µM (K562): 9.74%; growth at 10 µM (HOP-62): 14.9%; growth at 10 µM (NCI-H23): -10.3%; growth at 10 µM (HL-60(TB)): -20%; growth at 10 µM (A498 [11]): 7%; growth at 10 µM (ACHN): 16%; growth at 10 µM (CAKI-1 [12]): -25%
2 | Cc1cc(O)cc(-c2nn(CC#N)cc2-c2ccnc(-c3ccc(N(C)C)cc3)c2)c1 | 90% | 112% | 91% | -16.3% | 51.1% | 85% | 84% | 3.59 µM | > 100 µM | > 100 µM | 96% | 97% | 96% | 107% | 92% | 103% | 3.71 µM | 22.2 µM | > 100 µM | 2.54 µM | TGI (NCI/ADR-RES [8]): 7.93 µM; CC50 (NCI/ADR-RES [8]): > 100 µM; growth at 0.1 µM (CCRF-CEM [9]): 96%; GI50 (CAKI-1 [10]): 2.89 µM; TGI (CAKI-1 [10]): 16.4 µM; CC50 (CAKI-1 [10]): > 100 µM; GI50 (SN12C): 4.28 µM; LC50 (SN12C): > 100 µM; TGI (SN12C): 30 µM; growth at 10 µM (K562): 19.5%; growth at 10 µM (HOP-62): 36.5%; growth at 10 µM (NCI-H23): 35.9%; growth at 10 µM (HL-60(TB)): -16%; growth at 10 µM (A498 [11]): -33%; growth at 10 µM (ACHN): -30%; growth at 10 µM (CAKI-1 [12]): -31%
3 | COc1cc(C)cc(-c2nn(CC#N)cc2-c2ccnc(-c3ccc(N(C)C)cc3)c2)c1 | 15% | 50% | 22% | 2.26% | 4.2% | 93% | 87% | 0.454 µM | > 100 µM | > 100 µM | 86% | 97% | 99% | 119% | 99% | 102% | 1.36 µM | 10.7 µM | > 100 µM | 0.253 µM | TGI (NCI/ADR-RES [8]): 0.655 µM; CC50 (NCI/ADR-RES [8]): > 100 µM; growth at 0.1 µM (CCRF-CEM [9]): 24%; GI50 (CAKI-1 [10]): 0.345 µM; TGI (CAKI-1 [10]): 18.2 µM; CC50 (CAKI-1 [10]): > 100 µM; GI50 (SN12C): 0.73 µM; LC50 (SN12C): > 100 µM; TGI (SN12C): 33.1 µM; growth at 10 µM (K562): 9.86%; growth at 10 µM (HOP-62): 18.9%; growth at 10 µM (NCI-H23): -3.77%; growth at 10 µM (HL-60(TB)): -27%; growth at 10 µM (A498 [11]): -33%; growth at 10 µM (ACHN): -18%; growth at 10 µM (CAKI-1 [12]): -11%
4 | COc1cc(C)cc(-c2c(-c3ccnc(-c4ccc(C(C)=O)cc4)c3)cnn2CC#N)c1 | 87% | 103% | 88% | 49.2% | 83% | 69% | 81% | 2.97 µM | > 100 µM | > 100 µM | 88% | 83% | 91% | 100% | 95% | 104% | 2.59 µM | 9.02 µM | > 100 µM | 2.87 µM | TGI (NCI/ADR-RES [8]): > 100 µM; CC50 (NCI/ADR-RES [8]): > 100 µM; growth at 0.1 µM (CCRF-CEM [9]): 84%; GI50 (CAKI-1 [10]): 4.24 µM; TGI (CAKI-1 [10]): > 100 µM; CC50 (CAKI-1 [10]): > 100 µM; GI50 (SN12C): 4.49 µM; LC50 (SN12C): > 100 µM; TGI (SN12C): > 100 µM; growth at 10 µM (K562): 30.1%; growth at 10 µM (HOP-62): 78.1%; growth at 10 µM (NCI-H23): 83.7%; growth at 10 µM (HL-60(TB)): -3%; growth at 10 µM (A498 [11]): 27%; growth at 10 µM (ACHN): 24%; growth at 10 µM (CAKI-1 [12]): 25%
